Experimental data from article PMC4312754 (Neuropharmacology, 2014).
Positions count from the first letter of the chain named.

Experiments:
Experiment in all cases: two-electrode voltage clamp, Xenopus oocytes
Type in all cases: cell-based
5-HT3AB receptor [1] = biological target: T1, 5-HT3AB receptor (Homo sapiens, UniProt O95264+P46098, O95264:E122Q)
T1 sequence (P46098 24-478): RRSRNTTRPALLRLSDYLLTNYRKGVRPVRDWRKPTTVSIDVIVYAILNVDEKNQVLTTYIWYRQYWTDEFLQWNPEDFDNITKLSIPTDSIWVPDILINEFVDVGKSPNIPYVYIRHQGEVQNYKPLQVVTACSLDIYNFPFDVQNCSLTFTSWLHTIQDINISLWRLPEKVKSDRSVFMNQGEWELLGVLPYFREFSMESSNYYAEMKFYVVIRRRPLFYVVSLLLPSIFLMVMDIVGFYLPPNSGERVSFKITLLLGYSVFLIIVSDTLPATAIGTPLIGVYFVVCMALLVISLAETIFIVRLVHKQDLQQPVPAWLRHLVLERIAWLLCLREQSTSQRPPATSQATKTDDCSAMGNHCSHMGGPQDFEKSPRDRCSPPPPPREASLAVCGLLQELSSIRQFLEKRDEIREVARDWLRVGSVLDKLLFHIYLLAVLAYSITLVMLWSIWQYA
T1 sequence (O95264 22-441 E122Q): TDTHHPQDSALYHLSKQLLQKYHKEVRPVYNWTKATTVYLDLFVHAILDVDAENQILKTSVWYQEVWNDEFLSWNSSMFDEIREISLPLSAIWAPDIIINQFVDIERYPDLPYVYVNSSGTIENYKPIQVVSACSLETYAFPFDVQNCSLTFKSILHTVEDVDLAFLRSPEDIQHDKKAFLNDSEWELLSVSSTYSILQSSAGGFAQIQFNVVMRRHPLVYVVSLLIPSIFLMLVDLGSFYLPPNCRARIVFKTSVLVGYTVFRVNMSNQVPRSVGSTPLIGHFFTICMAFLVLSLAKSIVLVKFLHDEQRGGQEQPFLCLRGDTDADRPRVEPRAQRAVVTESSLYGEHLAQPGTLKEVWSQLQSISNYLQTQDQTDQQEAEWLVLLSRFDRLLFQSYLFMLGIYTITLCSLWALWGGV
In short: (§1)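 Human 5-HT3A and 5-HT3B subunits with point mutations were used. Defolliculated stage V–VI Xenopus oocytes were injected with 5–25 ng mRNA and incubated 24–72 h at 18 °C. Recordings were at 22–25 °C, holding at −60 mV. Agonist in Ca2+-free ND96 (pH 7.5) was applied for 15 s, then washed 116 s.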

5-HT3AB receptor [2] = biological target: T2, 5-HT3AB receptor (Homo sapiens, UniProt O95264+P46098, O95264:E122A)
T2 sequence (P46098 24-478): T1 sequence (P46098 24-478)
T2 sequence (O95264 22-441 E122A): T1 sequence (O95264 22-441 E122Q) with Q101A
In short: as §1

5-HT3AB receptor [3] = biological target: T3, 5-HT3AB receptor (Homo sapiens, UniProt O95264+P46098, P46098:E124Q)
T3 sequence (P46098 24-478 E124Q): T1 sequence (P46098 24-478) with E101Q
T3 sequence (O95264 22-441): T1 sequence (O95264 22-441 E122Q) with Q101E
In short: as §1

5-HT3AB receptor [4] = biological target: T4, 5-HT3AB receptor (Homo sapiens, UniProt O95264+P46098, O95264:Y146A)
T4 sequence (P46098 24-478): T1 sequence (P46098 24-478)
T4 sequence (O95264 22-441 Y146A): T1 sequence (O95264 22-441 E122Q) with Q101E, Y125A
In short: as §1

5-HT3AB receptor [5] = biological target: T5, 5-HT3AB receptor (Homo sapiens, UniProt O95264+P46098, O95264:E122Q/P46098:E124Q)
T5 sequence (P46098 24-478 E124Q): T1 sequence (P46098 24-478) with E101Q
T5 sequence (O95264 22-441 E122Q): T1 sequence (O95264 22-441 E122Q)
In short: as §1

[6] = biological target: T6, 5-HT3A receptor (homomeric) (Homo sapiens, UniProt P46098, Y148A)
T6 sequence (P46098 24-478 Y148A): T1 sequence (P46098 24-478) with Y125A

5-HT3AB receptor [7] = biological target: T7, 5-HT3AB receptor (Homo sapiens, UniProt O95264+P46098, P46098:Y148A)
T7 sequence (P46098 24-478 Y148A): T1 sequence (P46098 24-478) with Y125A
T7 sequence (O95264 22-441): T1 sequence (O95264 22-441 E122Q) with Q101E
In short: as §1

5-HT3AB receptor [8] = biological target: T8, 5-HT3AB receptor (Homo sapiens, UniProt O95264+P46098, O95264:E122Q/O95264:Y146A)
T8 sequence (P46098 24-478): T1 sequence (P46098 24-478)
T8 sequence (O95264 22-441 E122Q/Y146A): T1 sequence (O95264 22-441 E122Q) with Y125A
In short: as §1

EC50 (5-HT3AB receptor [1]): 2.3 ± 0.1 µM
EC50 (5-HT3AB receptor [2]): 2.4 ± 0.1 µM
EC50 (5-HT3AB receptor [3]): 3 ± 0.7 µM
EC50 (5-HT3AB receptor [4]): 4.3 ± 0.3 µM
EC50 (5-HT3AB receptor [5]): 2.4 ± 0.4 µM
EC50 [6]: 24.7 ± 0.9 µM
EC50 (5-HT3AB receptor [7]): 11.2 ± 0.6 µM
EC50 (5-HT3AB receptor [8]): 3.5 ± 0.1 µM
Structure (SMILES): N=C(N)NC(=N)Nc1cccc(Cl)c1 [mCPBG]
